Bioassay records from PubChem BioAssay.
Rows were chosen to be rich in hits. Some 5.9% of all compounds tested hit in one or more screens of this group.
KDM4C inh = blocks human GASC-1 (KDM4C) demethylase activity; Q9H3R0; GST-KDM4C 2-372, H3K9me3 peptide, LANCE TR-FRET; inhibition, % at 12.5 µM; 0.15% of 96,000 active;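 active means mean replicate inhibition above about 25%, with at least 55% of replicates also reaching it, limit read from the data, passing the limit was not always enough; inconclusive means only one of those two conditions met; inactive means neither condition met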
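Material: GST-tagged GASC-1 (JMJD2C) catalytic fragment, aa 2-372 / Quantity: enzyme final amount 10 nM / Medium: HEPES buffer, pH 7.5, plus ascorbate / Doses: one test concentration per compound / Incubation: 30 min reaction, 60 min detection, RT / Measured by: LANCE TR-FRET / Read-out: inhibition from TR-FRET ratio decrease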
Pf Dd2 inh = blocks growth of Plasmodium falciparum Dd2 parasites; P. falciparum Dd2 growth, SYBR Green, 72 h; stronger effect = lower value; activity change, % at 10 µM; 2.3% of 94,000 active; AID 1159554; in the data active means activity change below about -80%; inconclusive means no clear call, values can overlap the other calls
T cruzi growth-1 = blocks T. cruzi growth in NIH3T3 culture; T. cruzi beta-gal in NIH3T3, GalScreen luminescence, 90 h; 5.9% of 77,000 active; inhibition, % at 8.34 µM;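 active means mean inhibition above about 93%, with at least 55% of replicates each passing it, limit read from the data, passing the limit was not always enough; inconclusive means only one of those two conditions holds; inactive means neither condition holds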
IDH1 mut inh = blocks human IDH1 R132H reductase activity. AID 624101. 0.18% of 70,000 active. diaphorase/resazurin fluorescence, 60 min. inhibition, % at 10 µM; in the data active means inhibition above about 34%; inconclusive means no clear call, values can overlap the other calls; inactive means below about 11%;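 further: 0% = DMSO and 100% = no enzyme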
Target sequence (O75874 whole entry R132H): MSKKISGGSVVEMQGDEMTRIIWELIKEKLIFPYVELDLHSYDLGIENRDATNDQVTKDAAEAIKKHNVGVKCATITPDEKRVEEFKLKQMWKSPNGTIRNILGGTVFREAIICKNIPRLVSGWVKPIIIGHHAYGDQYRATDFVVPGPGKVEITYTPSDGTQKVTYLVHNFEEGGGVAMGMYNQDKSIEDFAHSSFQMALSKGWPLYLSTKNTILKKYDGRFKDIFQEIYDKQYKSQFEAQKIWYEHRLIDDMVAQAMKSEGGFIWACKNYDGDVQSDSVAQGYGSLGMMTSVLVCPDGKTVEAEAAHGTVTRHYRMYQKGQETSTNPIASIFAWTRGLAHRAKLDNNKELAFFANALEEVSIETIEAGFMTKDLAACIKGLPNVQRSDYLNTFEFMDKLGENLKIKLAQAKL
T cruzi growth-2 = inhibitors of T. cruzi proliferation | shares compounds with T cruzi growth-1 | T. cruzi beta-gal in NIH3T3, GalScreen luminescence, 90 h | inhibition, % at 8.35 µM | 72% of 5,600 active | AID 651739;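 active means mean replicate inhibition above about 95% and at least 55% of replicates individually reaching it, limit read from the data; inconclusive means only one of the two criteria is met; inactive means neither criterion is met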
T cruzi growth-3 = inhibitors of T. cruzi proliferation; shares compounds with T cruzi growth-1; T. cruzi beta-gal in NIH3T3, GalScreen luminescence, 90 h; inhibition, % at 2.09 µM; 21% of 5,600 active; AID 651740;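 active means mean inhibition above about 95%, with at least 55% of replicates also reaching it, limit read from the data; inconclusive means meets just one of the two conditions; inactive means meets neither condition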;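 further: plate controls were neutral control median for no effect and positive control median for full effect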
NIH3T3 tox = cytotoxicity in mouse NIH/3T3 fibroblasts. AID 651742. cytotoxicity (signal decrease), % at 8.35 µM. 14% of 5,600 active. shares compounds with T cruzi growth-1. NIH/3T3 viability, CellTiter-Glo ATP luminescence, 90 h;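 active means mean signal decrease across replicates above about 35% based on untreated-well scatter, with enough replicates individually passing, limit read from the data; inconclusive means no rule stated though some were filed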;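 further: 0% = median of neutral control wells and 100% = median of positive control wells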
NIH3T3 tox 2 = cytotoxicity in mouse NIH/3T3 fibroblasts; shares compounds with T cruzi growth-1; NIH/3T3 viability, CellTiter-Glo ATP luminescence, 90 h; inhibition, % at 24.9 µM; 56% of 5,600 active; AID 651744;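 active means mean loss of cell viability signal at or above a set limit, and enough replicates individually reaching it; inconclusive means meets only the mean limit or only the replicate share; inactive means meets neither condition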;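 further: 0% = median of neutral control wells and 100% = median of positive control wells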
Starred values were filed as active, the others as inactive; ? = inconclusive; . = not tested or not shown.

SMILES | KDM4C inh | Pf Dd2 inh | T cruzi growth-1 | IDH1 mut inh | T cruzi growth-2 | T cruzi growth-3 | NIH3T3 tox | NIH3T3 tox 2
C[C@H]1CCCCO[C@H](CN(C)C(=O)Nc2ccc(F)cc2)[C@@H](C)CN([C@@H](C)CO)C(=O)c2cc(NC(=O)Nc3ccccc3)ccc2O1 | 0 | -51 | ? | . | 108* | 88 | 15 | 11
C[C@@H]1CN([C@H](C)CO)C(=O)c2cc(NC(=O)c3ccncc3)ccc2O[C@@H](C)CCCCO[C@@H]1CN(C)Cc1ccc(C(F)(F)F)cc1 | 1 | -4 | 109* | -1 | 109* | 52 | 8 | 26*
C[C@H](CO)N1C[C@H](C)[C@@H](CN(C)CC2CCCCC2)Oc2c(NC(=O)c3ccc(-c4nccs4)cc3)cccc2C1=O | 4 | -52 | 60 | . | . | . | . | .
Cc1ccc(S(=O)(=O)N(C)C[C@H]2OCCCC[C@@H](C)Oc3ccc(NC(=O)C4CCCCC4)cc3C(=O)N([C@H](C)CO)C[C@@H]2C)cc1 | 2 | -55 | 0 | . | . | . | . | .
O=C(Nc1ccccc1F)N1CCCCN2[C@H](CO)[C@H](c3ccc(C4=CCCC4)cc3)[C@H]2C1 | -1 | -33 | 103* | . | 92 | 68 | 14 | 103*
COc1ccc(-n2c(SCCCN3C(=O)c4cccc5cccc(c45)C3=O)nnc2-c2cccnc2)cc1 | . | . | . | -2 | . | . | . | .
CC(C)C#Cc1ccc([C@H]2[C@@H](C#N)N(C(=O)C3CCC3)[C@@H]2CO)cc1 | -2 | -11 | 90 | . | . | . | . | .
C[C@@H]1CCCCO[C@H](CN(C)Cc2ccc3c(c2)OCO3)[C@@H](C)CN([C@@H](C)CO)C(=O)c2cc(NC(=O)Nc3ccc(C(F)(F)F)cc3)ccc2O1 | . | -66 | ? | . | 97* | 116* | 117* | 104*
N#C[C@H]1[C@@H](c2ccc(C#Cc3cccc(F)c3)cc2)[C@H](CO)N1C(=O)C1CCCC1 | -2 | -22 | 100* | . | 92 | 105* | 9 | 103*
O=C(CSc1nc2ccccc2[nH]1)Nc1ccc(Cl)c(Br)c1 | . | . | . | 0 | . | . | . | .
COc1nnc(-c2ccc(N3CCOCC3)c(NC(=O)COc3ccc(C)cc3)c2)c2ccccc12 | . | . | . | 1 | . | . | . | .
COC(=O)c1ccc(NC(=O)CN(c2ccc(C)cc2C)S(C)(=O)=O)cc1 | . | . | . | 2 | . | . | . | .
COc1cccc(C(=O)Nc2ccc3c(c2)OC[C@@H](C)N(CCc2ccccc2)C[C@@H](C)[C@H](OC)CN(C)C3=O)c1 | -1 | -37 | 118* | 0 | 103* | 77 | 10 | -5
C[C@@H]1CN([C@@H](C)CO)S(=O)(=O)c2ccc(C#CC3CC3)cc2O[C@H]1CN(C)Cc1ccccc1F | 15 | -38 | 101* | 0 | 95* | 109* | 60* | 106*
COCC#Cc1ccc2c(c1)O[C@H](CN(C)CC1CCOCC1)[C@H](C)CN([C@@H](C)CO)S2(=O)=O | 0 | -77 | 13 | . | . | . | . | .
COc1ccc(C#Cc2ccc([C@H]3[C@@H](CO)N4CCCCN(C(=O)Nc5cccc(F)c5)C[C@@H]34)cc2)cc1 | -4 | 1 | 112* | . | 101* | 109* | 23 | 18
CCc1cnc(N2[C@H](C#N)[C@H](c3ccc(C#CCC4CCCC4)cc3)[C@H]2CO)s1 | -4 | -29 | 95 | . | . | . | . | .
CCCCCC1OC2=C(C(=O)N(OC)C2CSCC(O)C(=O)O)C(O)C1(C)O (stereo unspecified) | . | . | . | 0 | . | . | . | .
C[C@H](CO)N1C[C@H](C)[C@@H](CN(C)C)Oc2cc(-c3cccc(C#N)c3)ccc2S1(=O)=O | 1 | -11 | 53 | 0 | . | . | . | .
COc1ccc(-c2ccc3c(c2)[C@@H]2[C@@H](CCN2C(=O)c2ccncc2)[C@H](CO)N3C)cc1 | 1 | -9 | ? | . | 108* | 42 | -2 | 10
C[C@@H]1CCCCO[C@H](CN(C)C(=O)Nc2ccc3c(c2)OCO3)[C@H](C)CN([C@H](C)CO)C(=O)c2cc(NC(=O)Nc3ccc(F)cc3)ccc2O1 | -2 | -88* | 102* | 1 | 100* | 64 | -10 | -4
